# Compound activity from PubChem BioAssay.
# TRPC4 inh: TRPC4 (mouse) channel inhibition | Q9QUQ5 | HEK293 TRPC4beta/mu-opioid, DAMGO-evoked Fluo4 calcium flux; stronger effect = lower value | 300,000 tested, 0.39% active | B-score at 10 µM | AID 2247;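 active = B-score over 3 SD under the library average, no early fluorescence shift, positive overall ratio signal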
#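 test system = HEK293 cells with stable TRPC4beta plus mu-opioid receptor expression | detection = Fluo4 Ca2+ flux fluorescence | read-out = integrated fluorescence ratio relative to baseline, converted to per-well B score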
# TRPC6 act: activates the mouse TRPC6 cation channel | 310,000 tested, 0.13% active | HEK293-TRPC6 membrane potential dye fluorescence; stronger effect = higher value | B-score at 10 µM | AID 2550 | Q61143;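 active = B-score of the integrated fluorescence ratio above library mean plus 3 SD, and starting fluorescence ratio within library mean plus 5 SD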;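 note: higher score means more depolarization so channel activation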
# TRPC6 inhibitor: mouse TRPC6 channel inhibition; Q61143; HEK293-TRPC6, membrane potential dye, ACh-evoked depolarization; stronger effect = lower value; 310,000 tested, 1.1% active; B-score at 10 µM;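 active = B-score under library mean minus 3 SD, initial fluorescence not abnormally high, positive integrated signal ratio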;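 note: B-score derived from integrated fluorescence ratio over the kinetic read; more negative B-score means stronger inhibition of depolarization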
# TRPC4 potent: allosteric potentiators of mouse TRPC4 channel; Q9QUQ5; HEK293 TRPC4beta/mu-opioid, DAMGO EC20, Fluo-4 Ca2+ flux; stronger effect = higher value; B-score at 10 µM; 310,000 tested, 0.42% active; AID 2227;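 active = B-score of calcium response area above 5 SD of library B-scores, with initial fluorescence ratio within 5 SD of library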;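 note: B-score of integrated fluorescence ratio over time as area under calcium response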
# TRPC4 act: activators of mouse TRPC4 channel. Q9QUQ5. HEK293 TRPC4beta/mu-opioid, Fluo4 calcium fluorescence; stronger effect = higher value. B-score at 10 µM. 310,000 tested, 0.49% active;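 active = B-score above 5 SD of library B-scores, and initial fluorescence ratio not above library mean plus 5 SD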;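 note: positive B-score marks a calcium rise read as TRPC4 activation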
#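 Assay system: HEK293 cells stably co-expressing mouse TRPC4beta and mu-opioid receptor / Timing: Fluo4 dye loading 45 min at room temperature, 110 s recording / Signal: Fluo4 calcium-sensitive dye fluorescence, kinetic, 1 Hz baseline / Read-out: integrated baseline-normalised fluorescence ratio, converted to per-well B score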
# * marks the source's active call; other numbers are inactive results; i = inactive. Compounds with a hit are over-represented: about 2.3% of the library has one in this group of screens.
SMILES,TRPC4 inh,TRPC6 act,TRPC6 inhibitor,TRPC4 potent,TRPC4 act
N#Cc1ccc(-c2nc3ccc(Br)cc3c(=O)n2O)cc1,i,i,i,i,i
O=CC1=C(c2ccccc2)Oc2ccccc2O1,i,i,i,i,i
O=C(N/C=C/c1ccccc1)c1ccccc1,i,i,i,i,i
CCOC(=O)C1=C(COC(=O)COc2ccc(C(=O)CC)cc2)NC(=O)NC1C (stereo unspecified),i,i,i,i,i
CCCN(c1nc(C)cc(OC)n1)S(=O)(=O)c1ccccc1,-5*,i,i,i,i
O=C(NCc1cccnc1)c1cc(S(=O)(=O)N2CCCC2)c(Cl)cc1Cl,i,i,i,i,i
Cc1ccc(-n2ncc3c2CCCC3NC(=O)CCCN2CCCCC2=O)cc1C (stereo unspecified),i,i,i,i,i
Cc1ccc(S(=O)(=O)CCC(=O)OCC(=O)Nc2cc(F)ccc2C)cc1,i,i,i,i,i
COc1ccc(NC(C#N)c2ccccc2OCc2ccccc2)cc1 (stereo unspecified),i,i,i,10*,i
CCCCn1c(NC(=O)c2ccccc2)nc2ccccc21,-6*,i,i,52*,i
CCOc1ccc(C(C)=O)cc1CN1c2ccc(S(N)(=O)=O)cc2CC1C (stereo unspecified),i,i,i,i,i
COc1ccc(-c2nn(-c3ccccc3)cc2CNC(C)Cn2cncn2)c(F)c1 (stereo unspecified),i,i,i,i,i
CCN1CCN(S(=O)(=O)c2ccc(Cl)c(C(=O)Nc3nnc(C)s3)c2)CC1,i,i,i,i,50*
CC1CCCN(C(C(=O)NC2CCCCC2)c2cc3c(cc2[N+](=O)[O-])OCO3)C1 (stereo unspecified),i,i,i,i,i
CCCN(C(=O)c1ccccc1Cc1ccccc1)C1CCS(=O)(=O)C1 (stereo unspecified),i,i,i,i,i
CCn1c2ccccc2c2cnc(N=CN(C)C)c(C#N)c21,i,i,i,i,i
OCCN(CC#CC(O)(c1ccccc1)c1ccccc1)CCO,i,i,i,i,i
CC1CC(C)CN(CCCOc2ccccc2[N+](=O)[O-])C1 (stereo unspecified),i,i,i,i,48*
COC(=O)c1cc(CSC(=N)N)ccc1OCCC(C)C,i,i,i,i,i
Clc1ccc2nc(CN3CCCc4ccccc43)cn2c1,i,i,i,21*,i
COc1ccc(S(=O)(=O)N2CCOC23CCN(S(=O)(=O)c2c(C)cc(C)cc2C)CC3)cc1,i,i,i,i,i
CN(CC(=O)Nc1ccccc1Br)C(=O)c1cccn1C,i,i,i,i,i
CC1CCN(CCc2nc3cc(NS(=O)(=O)c4ccc(F)cc4)ccc3n2C)CC1,i,i,i,15*,i
Cc1ccc(-c2nc3c(c(=O)c4ccccc4n3C)c(=O)n2-c2ccc(F)cc2)cc1,i,i,i,i,i
O=C(N/N=C/c1cccc2ccccc12)c1ccccc1Cl,i,i,i,10*,i
SMILES,TRPC4 inh,TRPC6 act,TRPC6 inhibitor,TRPC4 potent,TRPC4 act
N#Cc1c(C(F)(F)F)cc(Cc2ccccc2)nc1SCC(=O)NCC(=O)O,i,i,i,i,i
c1ccc(CN2CCN(c3nc4ccccc4s3)CC2)cc1,i,i,i,17*,i
NC(=O)c1ccc(NC(=O)CS(=O)(=O)c2cn(CC(=O)N3CCCCC3)c3ccccc23)cc1,i,i,i,i,i
Cc1cc(NC(=O)c2cnn3cccnc23)nn1CC(=O)Nc1cccnc1,i,i,i,150*,51*
CCOc1ccccc1NC(=O)CSc1nc2ccccc2c(=O)n1CC1CCCO1 (stereo unspecified),-6*,i,i,i,i
CCn1c(=O)c(C(=O)NNC(=O)c2ccccc2F)c(O)c2ccccc21,i,i,i,i,114*
COc1ccc(-n2c3c(cc(C(=O)NNc4ccccc4)c2=O)C(=O)CC(C)(C)C3)cc1,i,i,i,i,70*
COc1ccc(CCC(=O)NC(C)c2ccccc2)cc1OC (stereo unspecified),i,i,i,i,i
CCc1ccc(NC(=O)N(CCCN2CCOCC2)Cc2cccs2)cc1,i,i,i,i,51*
O=S1(=O)CCC(n2nccc2-c2ccccc2)C1 (stereo unspecified),i,i,i,i,i
CCOC(=O)/C(=N\O)C1=NC(C)(C)Cc2ccccc21,i,i,i,i,i
COc1ccc(CN(C2CCCCC2C)S(=O)(=O)c2ccc(S(=O)(=O)N(C)C)cc2)cc1OC (stereo unspecified),i,i,i,23*,i
O=C(O)CCn1c(SCCOc2ccccc2F)nc2ccccc21,i,i,i,i,i
CCOC(=O)c1c(N)sc2c1CCCC2,i,i,i,i,i
CCN(c1ccccc1)S(=O)(=O)c1ccc(C(=O)N(C)CCc2ccc(OC)c(OC)c2)cc1,i,i,i,i,i
O=C(NC1CC1)C1=C[C@H](c2csc3ccccc23)C[C@H](OCc2ccc(CO)cc2)O1,i,i,i,i,113*
C=CCC1(N(C(C)=O)c2ccccc2)CCCCC1,i,i,i,i,i
CC(=O)Oc1ccc2nc(-c3ccc(Br)o3)oc(=O)c2c1,i,i,i,i,i
Cc1cc(Nc2cccc(Cl)c2)c2ccccc2n1,i,i,i,i,i
O=C(Nc1ncc(Br)s1)C(Cc1ccccc1)n1cccc1 (stereo unspecified),i,i,i,36*,i
CCc1cc(Br)ccc1NC(=S)NCCc1ccccc1,i,i,i,i,i
CCn1c(NCc2ccccn2)nc2ccccc21,i,i,i,i,71*
COc1ccc(-c2nc3ccc(C)cn3c2NCc2ccc3c(c2)OCO3)cc1,i,i,i,i,i
Cc1cc(OCc2cc(C(=O)NCCN3CCCCC3CO)no2)cc(C)c1Cl (stereo unspecified),-7*,i,i,i,i
CCOC(=O)C(CCCCCOc1ccc([N+](=O)[O-])cc1)C(=O)OCC,i,i,i,23*,i
CCOC(=O)c1c(CC(C)C)csc1N,-6*,i,i,i,i
